# Key:
# Glutamate NMDA receptor [1] = experiment: Binding affinity towards PCP site of the NMDA receptor was measured by displacement of […] in […]; format: tissue-based, Brain
# [2] = molecular target: T1, Glutamate NMDA receptor (Rattus norvegicus) (UniProt P35439+Q00959+Q00960+Q00961+Q62645+Q8VHN2+Q9R1M7); experiment: Evaluated in vivo for its NMDA antagonist activity by the inhibition of NMDA-induced lethality in mice; format: functional, organism-based; details: Mus musculus; target entry is the homologue from another species
# Method in brief: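 CF-1 mice, 22-28 g. Test agent or vehicle (0.9% saline, 5 mL/kg) was given by retrobulbar injection 5 min before a 25 mg/kg NMDA bolus given retrobulbar in the other eye. Endpoint was prevention of lethality.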
# Mus musculus = species on record: Mus musculus; experiment: Testing for ataxia was done by using an inverted screen technique; format: functional
# Method in brief: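 Inverted-screen test in CF-1 mice (22-28 g), scored 5 min after retrobulbar test agent in 0.9% saline (5 mL/kg), immediately before NMDA injection.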
# Glutamate NMDA receptor [3] = experiment: Ability to inhibit glutamate induced accumulation of [45 [Ca2+]] in cultured rat cortical neurons; format: functional
# Method in brief: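 Fetal rat cortical hemisphere dissociated cultures used on day 14-16 after plating. Medium was serum- and Mg-free HBSS with 1.4 mM CaCl2, pH 7.4 (35 mM bicarbonate), 37 °C, 5% CO2. Cells were exposed 30 min to 100 μM L-glutamate (final) plus [45Ca2+] (2 μCi/mL) ± test agent, washed with saline, lysed, and counted. Baseline was subtracted.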
# [4] = molecular target: T1, Glutamate NMDA receptor (Rattus norvegicus); experiment: Percent inhibition at PCP site of NMDA receptor complex was measured by displacement of […] in whole rat brain homogenate at 10 E-7 M; format: tissue-based
# Method in brief: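 [3H]TCP displacement from rat brain membrane preparation (cortical membranes in the methods; whole-brain homogenate in the assay description), following a previously published procedure.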
# [5] = Partition coefficient was measured using a standard shake flask (SF) method at pH 7.4.; format: physicochemical; details: octanol/water
# Method in brief: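 Shake-flask partitioning at pH 7.4.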
# [6] = Partition coefficient (logP) (HPLC); format: physicochemical; details: octanol/water
SMILES,IC50 (Glutamate NMDA receptor [1]) [µM],ED50 [2] [mg/kg],Ataxia (Mus musculus) [mg/kg],IC50 (Glutamate NMDA receptor [3]) [µM],inhibition [4] [%],logD [5],logP [6]
NC12CCCCC1CCc1ccc(O)cc12 (stereo not drawn),0.0075,5.5,3,0.52,–,–,–
"NC12CCCCC1CCc1ccccc12 (single isomer, unassigned; form 1) [listing 1 of 2 here]",0.0113,–,<0.3,0.48,–,–,–
CN[C@]12CCCCC1CSc1ccccc12 (stereo partly drawn),0.03,–,–,–,–,–,–
C[C@]12N[C@H](Cc3ccccc31)c1ccccc12 [DIZOCILPINE],–,–,0.3,–,–,–,–
CNC12CC=CCC1CC(C)c1ccccc12 (stereo not drawn),0.654,–,–,–,–,–,–
NC1c2ccccc2CCC12CCCCC2 (stereo not drawn),3.4,–,–,–,–,–,–
CC1(N)c2ccccc2CCC12CCCC2 (stereo not drawn),–,–,–,–,5,–,–
CNC12CCCCC1Sc1ccccc12 (stereo not drawn),–,0.41,–,0.21,–,–,–
CNC12CC=CCC1CSc1ccccc12 (stereo not drawn),0.069,2,1.8,0.42,–,–,–
CNC12CCCCC1COc1ccccc12 (stereo not drawn),0.113,3.7,0.63,2.3,–,0.96,3.31
NC12CC=CCC1CSc1ccccc12 (stereo not drawn),0.101,–,–,1.7,–,–,–
NCC1CCC2(N)c3ccccc3CCC2C1 (stereo not drawn),–,–,–,–,1,–,–
CNC1(C)c2ccccc2CCC12CCCC2 (stereo not drawn),–,–,–,–,5,–,–
CNC12CC(O)CCC1CCc1ccccc12 (stereo not drawn),0.5,–,–,–,–,–,2.37
CNC12CCCCC1CC(O)c1ccccc12 (stereo not drawn),1.49,–,–,–,–,0.73,1.84
c1ccc(C2(N3CCCCC3)CCCCC2)cc1 [PHENCYCLIDINE],–,0.55,1,0.2,–,–,–
C=CCNC12CCCCC1CCc1ccccc12 (stereo not drawn),0.086,10,<1,0.92,–,–,–
CN[C@]12CCCCC1Cc1ccccc12 (stereo partly drawn),0.0101,0.1,–,0.12,–,–,–
CNC12CCCCC1CCc1ccc(OC)cc12 (stereo not drawn),0.0058,1,0.4,1.11,–,1.51,3.75
CN[C@@]12CCCCC1CCc1ccccc12 (stereo partly drawn),0.0415,0.97,1,0.81,–,–,–

SMILES,IC50 (Glutamate NMDA receptor [1]) [µM],ED50 [2] [mg/kg],Ataxia (Mus musculus) [mg/kg],IC50 (Glutamate NMDA receptor [3]) [µM],inhibition [4] [%],logD [5],logP [6]
"NC12CCCCC1CCc1ccccc12 (single isomer, unassigned; form 2) [listing 1 of 2 here]",–,10,–,–,–,–,–
NC12CCCCC1CSc1ccccc12 (stereo not drawn),0.0806,2.9,4.7,1.87,–,–,–
CCNC12CCCCC1CCc1ccccc12 (stereo not drawn),0.199,–,–,–,–,1.15,3.41
CC1CC2CCCCC2(N)c2ccccc21 (stereo not drawn),0.508,–,–,–,–,1.61,3.59
N#CC1CCC2(N)c3ccccc3CCC2C1 (stereo not drawn),–,–,–,–,2,–,–
"NC12CCCCC1CCc1ccccc12 (single isomer, unassigned; form 2) [listing 2 of 2 here]",0.113,–,<3,2.25,–,–,–
CNC12CCCCC1CCc1sccc12 (stereo not drawn),0.031,0.89,1,0.35,–,–,–
CNC12CCCCC1CCc1c(C)cc(OC)cc12 (stereo not drawn),0.0535,5.6,3.3,0.93,–,1.72,4.02
CNC12CC=CCC1COc1ccccc12 (stereo not drawn),0.122,–,–,–,–,–,–
NC12CCCCC1CCc1ccccc12 (stereo not drawn) [listing 1 of 2 here],0.0254,–,0.55,0.37,–,–,2.92
NC12CC=CCC1CCc1ccc(O)cc12 (stereo not drawn),0.028,4.6,1.5,1.6,–,–,–
CNC12CCCCC1CCc1ccc(O)cc12 (stereo not drawn),0.00207,0.89,0.58,0.064,–,0.31,2.56
CNC12CCC(CN)CC1CCc1ccccc12 (stereo not drawn),–,–,–,–,8,–,2
CCNC12CCCCC1CSc1ccccc12 (stereo not drawn),0.523,–,–,–,–,–,–
"NC12CCCCC1CCc1ccccc12 (single isomer, unassigned; form 1) [listing 2 of 2 here]",–,1.3,–,–,–,–,–
CNC1(c2ccccc2Cl)CCCCC1=O (stereo not drawn) [KETAMINE],–,6,10,8.86,–,2.18,–
CNC12CC=CCC1CCc1sccc12 (stereo not drawn),0.057,–,–,–,–,–,–
NC12CCCCC1COc1ccccc12 (stereo not drawn),0.178,5.7,10,–,–,–,–
COc1ccc2c(c1)C1(N)CC=CCC1CC2 (stereo not drawn),0.046,2.1,2.1,0.85,–,–,–
CNC12CCCCC1CCc1ccccc12 (stereo not drawn),0.0147,0.54,0.44,0.31,–,–,3.25

SMILES,IC50 (Glutamate NMDA receptor [1]) [µM],ED50 [2] [mg/kg],Ataxia (Mus musculus) [mg/kg],IC50 (Glutamate NMDA receptor [3]) [µM],inhibition [4] [%],logD [5],logP [6]
CNC12CCCCC1CSc1ccccc12 (stereo not drawn),0.062,0.7,1.5,0.71,–,1.54,3.88
COc1ccc2c(c1)C1(N)CCCCC1CC2 (stereo not drawn),0.018,1.2,1.3,0.44,–,–,–
CC1CC2CC=CCC2(N)c2ccccc21 (stereo not drawn),2.46,–,–,–,–,1.89,3.4
NC1c2ccccc2CCC12CCCC2 (stereo not drawn),–,–,–,–,8,–,–
CNC12CCCCC1CC(C)(C)c1ccccc12 (stereo not drawn),20.8,–,–,–,–,–,–
CC1(C)CC2CCCCC2(N)c2ccccc21 (stereo not drawn),37,–,–,–,–,–,–
NC12CC=CCC1CCc1ccccc12 (stereo not drawn),0.0875,4.2,<1,2.35,–,–,2.75
CN[C@@]12CCCCC1CSc1ccccc12 (stereo partly drawn),0.199,–,–,–,–,–,–
NC12CC=CCC1COc1ccccc12 (stereo not drawn),0.399,–,–,–,–,–,–
CNC12CCCCC1CC(C)c1ccccc12 (stereo not drawn),0.317,–,–,–,–,–,–
c1ccc2c(c1)CCC1CCCCC21N1CCCCC1 (stereo not drawn),–,–,–,–,7,–,–
NC12CCCCC1CCc1sccc12 (stereo not drawn),0.043,0.97,3,1.57,–,0.66,3.02
CNC12CC=CCC1CCc1ccccc12 (stereo not drawn),0.0273,1.8,0.6,0.4,–,–,3.07
NC12CCCCC1CCc1ccccc12 (stereo not drawn) [listing 2 of 2 here],–,0.64,–,–,–,–,–
CN[C@]12CCCCC1CCc1ccccc12 (stereo partly drawn),0.00747,0.39,0.18,0.18,–,–,–
CNC12CCCCC1CC(=O)c1ccccc12 (stereo not drawn),0.27,–,–,–,–,0.78,2.41
CNC1c2ccccc2CCC12CCCC2 (stereo not drawn),–,–,–,–,8,–,–
CNC12CC=CCC1CCc1ccc(OC)cc12 (stereo not drawn),0.021,4.1,1,0.41,–,–,–
CNC12CC=CCC1CC(C)(C)c1ccccc12 (stereo not drawn),–,–,–,–,0,–,–
CN(C)C12CCCCC1CCc1ccccc12 (stereo not drawn),0.021,1.6,<0.3,1.63,–,–,–

# Source: ChEMBL document CHEMBL1126730, “Synthesis and pharmacological evaluation of 4a-phenanthrenamine derivatives acting at the phencyclidine binding site of the N-methyl-D-aspartate receptor complex” (J Med Chem, 1993)
